According to ChEMBL document CHEMBL3797028, “Novel S1P1 receptor agonists - Part 4: Alkylaminomethyl substituted aryl head groups” (Eur J Med Chem, 2016):

Assays:
Rattus norvegicus [1] = experiment: Reduction in circulating lymphocyte count in po dosed Wistar rat administered through gavage after 3 to 96 hrs; assay type: functional, organism-based
Method in brief: (§1)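 Male Wistar rats (RccHan:WIST; n = 6) were given a single oral gavage dose of compound in DMSO plus 7.5% succinylated gelatine (final 5% DMSO). Blood lymphocytes were counted just before dosing and at later timepoints. Percent change was calculated per animal relative to the pre-dose value and compared with a vehicle-treated group, reported as the mean. A ±15% change was treated as baseline, and a reduction of about 60% or more as maximal.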

[2] = Total brain concentration in Wistar rat at 10 mg/kg administered as single dose through oral gavage after 2 hrs by LC-MS/MS analysis; assay type: ADME, organism-based; conditions: read-out: Drug uptake
Method in brief: (§2)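 Male Wistar rats (n = 2 per timepoint) were dosed orally at 10 mg/kg. At 2, 6 and 24 h they were anaesthetised with 5% isoflurane and sacrificed, and blood was taken for plasma. The brain was perfused via the carotid with 10 mL 0.9% NaCl, removed, and homogenised in an equal volume of ice-cold 0.1 M Na-phosphate pH 7.4. Samples were assayed by LC-MS/MS against blank-brain calibration. Brain/plasma ratio was calculated from these values, reported as the mean of 2.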

[3] = Total brain concentration in Wistar rat at 10 mg/kg administered as single dose through oral gavage after 6 hrs by LC-MS/MS analysis; assay type: ADME, organism-based; conditions: read-out: Drug uptake; method in brief: as §2
[4] = Total plasma concentration in Wistar rat at 10 mg/kg administered as single dose through oral gavage after 24 hrs by LC-MS/MS analysis; assay type: ADME, organism-based; method in brief: as §2
[5] = Ratio of total drug level in brain to plasma in Wistar rat at 10 mg/kg administered as single dose through oral gavage after 24 hrs; assay type: ADME, organism-based; conditions: read-out: BPR; method in brief: as §2
Plasma [6] = experiment: Plasma concentration in Wistar rat at 1 mg/kg administered as single dose through oral gavage after 72 hrs by LC-MS/MS analysis; assay type: ADME, organism-based; conditions: in vivo, BLD = below limit of detection
Method in brief: (§3)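 Single oral gavage dose to male Wistar rats in DMSO/7.5% succinylated gelatine (final 5% DMSO). Blood was drawn into EDTA at the lymphocyte-count timepoints. Plasma was prepared at 3000 g for 10 min at 4 °C and analysed by LC-MS/MS after protein precipitation.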

Plasma [7] = experiment: Plasma concentration in Wistar rat at 3 mg/kg administered as single dose through oral gavage after 72 hrs by LC-MS/MS analysis; assay type: ADME, organism-based; conditions: in vivo, BLD = below limit of detection; method in brief: as §3
[8] = molecular target: Sphingosine 1-phosphate receptor 3 (Homo sapiens, UniProt Q99500); experiment: Agonist activity at human recombinant S1PR3 expressed in CHO cell membranes assessed as [35S]GTPgammaS binding preincubated for 30 mins followed by [35S]GTPgammaS addition measured after 1 hr by topcount analysis; assay type: functional
Chain of Sphingosine 1-phosphate receptor 3 (Q99500 whole entry): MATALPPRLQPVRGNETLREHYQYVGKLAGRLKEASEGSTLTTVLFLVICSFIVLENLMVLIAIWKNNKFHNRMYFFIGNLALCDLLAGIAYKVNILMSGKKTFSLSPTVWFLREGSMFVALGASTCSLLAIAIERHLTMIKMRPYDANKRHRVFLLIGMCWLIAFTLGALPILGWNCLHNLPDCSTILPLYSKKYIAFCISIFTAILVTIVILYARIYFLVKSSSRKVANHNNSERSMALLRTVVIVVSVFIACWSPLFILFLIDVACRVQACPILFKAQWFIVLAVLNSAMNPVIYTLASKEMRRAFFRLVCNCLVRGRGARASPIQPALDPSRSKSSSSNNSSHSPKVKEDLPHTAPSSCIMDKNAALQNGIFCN
Method in brief: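 Membranes from CHO cells expressing recombinant human S1P1 or S1P3 were used. Buffer was 20 mM Hepes pH 7.4, 100 mM NaCl, 5 mM MgCl2, 0.1% fatty-acid-free BSA, 2.5% DMSO and 50 pM 35S-GTPgammaS. GDP was […] for S1P3. Compound was preincubated 30 min at rt, then incubated 1 h at rt with 35S-GTPgammaS. Bound label was collected by filtration and counted. Specific binding was taken against 10 uM S1P. EC50 was the 50%-of-specific-binding concentration, reported as the geometric mean of at least three independent duplicate runs.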

Rattus norvegicus [9] = experiment: Change in circulating lymphocyte count in Wistar rat at 10 mg/kg administered as single dose through oral gavage after 3 hrs relative to control; assay type: functional; method in brief: as §1
[10] = Apparent oral clearance in Wistar rat plasma at 1 to 10 mg/kg administered through gavage by LC-MS/MS analysis; assay type: ADME, organism-based
Method in brief: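 Male Wistar rats received a single oral gavage dose of compound dissolved in DMSO and added to 7.5% succinylated gelatine in water (final 5% DMSO). EDTA plasma was spun at 3000 g for 10 min at 4 °C and analysed by LC-MS/MS after protein precipitation. Oral clearance was estimated from the plasma concentration–time data. In vivo intrinsic clearance used the well-stirred liver model, assuming complete absorption.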

[11] = Selectivity ratio of EC50 for human recombinant S1PR3 expressed in CHO cell membranes to EC50 for human recombinant S1PR1 expressed in CHO cell membranes; assay type: cell-based
Method in brief: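 Compound and membranes are pre-incubated 30 min at rt, then incubated 1 h at rt, filtered and counted. EC50 is the concentration giving 50% of S1P-defined specific binding, as the geometric mean of ≥3 independent duplicate runs. Ratio = EC50 S1PR3/EC50 S1PR1.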

[12] = Apparent intrinsic clearance in Wistar rat liver microsomes at 1 uM after 2.5 to 15 mins by LC-MS/MS analysis in presence of NADPH; assay type: ADME; conditions: read-out: CLH(app)
Method in brief: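 Compound at 1 uM starting concentration was depleted by 0.5 mg/mL rat liver microsomes in 100 mM sodium phosphate pH 7.4 at 37 °C, with shaking under air. Reactions were started with an NADPH-regenerating system. Samples were taken at 0, 2.5, 5, 10 and 15 min, quenched in ice-cold methanol and analysed by LC-MS/MS. CLint,app came from first-order decay fitting.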

[13] = Distribution coefficient, log D between 1-octonol and phosphate buffer at pH 7; assay type: physicochemical; conditions: 1-octanol/phosphate buffer
Method in brief: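 Partition was between 1-octanol and phosphate buffer at pH 7.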

[14] = Fraction unbound in Wistar rat plasma incubated for 6 hrs by LC-MS/MS based equilibrium dialysis method; assay type: ADME, cell-free
Method in brief: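 Rapid equilibrium dialysis was run on a shaker for 6 h at 37 °C. The donor side held rat plasma (pH 7.2–7.6) or 1 mg/mL rat liver microsomes in phosphate buffer pH 7.4. The receiver side held phosphate buffer pH 7.4. Both sides were measured by LC-MS/MS to give free fraction and recovery.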

Rattus norvegicus [15] = experiment: Change in circulating lymphocyte count in Wistar rat at 10 mg/kg administered as single dose through oral gavage after 96 hrs relative to control; assay type: functional; method in brief: as §1
[16] = Plasma concentration in Wistar rat at 10 mg/kg administered as single dose through oral gavage after 3 hrs by LC-MS/MS analysis; assay type: ADME, organism-based; method in brief: as §3
[17] = Plasma concentration in Wistar rat at 10 mg/kg administered as single dose through oral gavage after 6 hrs by LC-MS/MS analysis; assay type: ADME, organism-based; method in brief: as §3
[18] = molecular target: Sphingosine 1-phosphate receptor 2 (Homo sapiens, UniProt O95136); experiment: Agonist activity at S1PR2 (unknown origin)
Chain of Sphingosine 1-phosphate receptor 2 (O95136 whole entry): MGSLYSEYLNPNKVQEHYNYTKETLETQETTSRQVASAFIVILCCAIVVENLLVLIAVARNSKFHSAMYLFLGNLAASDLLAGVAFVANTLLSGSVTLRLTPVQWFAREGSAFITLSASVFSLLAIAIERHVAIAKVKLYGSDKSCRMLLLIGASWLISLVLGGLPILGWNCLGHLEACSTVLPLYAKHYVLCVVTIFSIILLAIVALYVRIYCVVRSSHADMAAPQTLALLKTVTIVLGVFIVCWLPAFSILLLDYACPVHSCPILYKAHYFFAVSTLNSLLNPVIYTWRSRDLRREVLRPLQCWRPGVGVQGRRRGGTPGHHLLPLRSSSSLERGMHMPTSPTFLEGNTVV

Rattus norvegicus [19] = experiment: Change in circulating lymphocyte count in Wistar rat at 1 mg/kg administered as single dose through oral gavage after 3 hrs relative to control; assay type: functional; method in brief: as §1
Rattus norvegicus [20] = experiment: Change in circulating lymphocyte count in Wistar rat at 1 mg/kg administered as single dose through oral gavage after 6 hrs relative to control; assay type: functional; method in brief: as §1
[21] = Plasma concentration in Wistar rat at 1 mg/kg administered as single dose through oral gavage after 3 hrs by LC-MS/MS analysis; assay type: ADME, organism-based; method in brief: as §3
[22] = Plasma concentration in Wistar rat at 3 mg/kg administered as single dose through oral gavage after 3 hrs by LC-MS/MS analysis; assay type: ADME, organism-based; method in brief: as §3
[23] = Plasma concentration in Wistar rat at 1 mg/kg administered as single dose through oral gavage after 6 hrs by LC-MS/MS analysis; assay type: ADME, organism-based; method in brief: as §3

concentration at 2 h [2]: 522 ng/g
concentration at 6 h [3]: 1030 ng/g
concentration at 24 h [4]: 66.5 ng/mL
Kp at 24 h [5]: 11.5
Cp (Plasma [6]): BLD
Cp (Plasma [7]): BLD
EC50 [8]: 145 nM
CL/F [10]: 19 mL/min/kg
microsomal CLint at 1 µM [12]: 28 µL/min/mg
logD [13]: > 4.1
fraction unbound at 6 h [14]: < 0.001
concentration at 3 h [16]: 722 ng/mL
concentration at 6 h [17]: 540 ng/mL
EC50 [18]: > 1000 nM
concentration at 3 h [21]: 67 ng/mL
concentration at 3 h [22]: 210 ng/mL
concentration at 6 h [23]: 49 ng/mL
SMILES: CCc1cc(-c2noc(-c3cc(C)c(CN(C)CC(C)C)s3)n2)cc(C)c1OC[C@@H](O)CNC(=O)CO
Activity (Rattus norvegicus [1]): Dose-dependent effect
Activity (Rattus norvegicus [9]): -69%
Ratio EC50 [11]: 290
Activity (Rattus norvegicus [15]): 4%
Activity (Rattus norvegicus [19]): -33%
Activity (Rattus norvegicus [20]): -46%
